Laboratory results from ChEMBL document CHEMBL2424517, “Eunicellin-based diterpenoids from the Formosan soft coral Klyxum molle with inhibitory activity on superoxide generation and elastase release by neutrophils” (J Nat Prod, 2013).
pEC50, pIC50: −log10 of the molar value.

What was measured:
[1] = Antiinflammatory activity in human neutrophils assessed as inhibition of fMLP/CB-induced superoxide anion generation incubated for 5 mins prior to fMLP/CB challenge; assay type: functional, cell-based; conditions: Neutrophil
How it was run: (§1)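 Neutrophils from healthy adult donors (20−30 y), enriched by dextran sedimentation, Ficoll Hypaque centrifugation and hypotonic lysis, held in Ca2+-free HBSS pH 7.4 at 4 °C. Cells (6 × 10^5/mL) with ferricytochrome c 0.5 mg/mL and Ca2+ 1 mM, 37 °C 2 min, DMSO control. CB 1 μg/mL 3 min, then fMLP 100 nM 10 min. O2•− read as SOD-inhibitable cytochrome c reduction. Mean ± SEM, n = 3 or 4.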

[2] = Antiinflammatory activity in human neutrophils assessed as inhibition of fMLP/CB-induced elastase release at 10 uM incubated for 5 mins prior to fMLP/CB challenge; assay type: functional; conditions: Neutrophil
How it was run: (§2)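 Donor neutrophils (healthy adults, 20−30 y), purified by dextran sedimentation, Ficoll Hypaque and hypotonic lysis, kept in Ca2+-free HBSS pH 7.4 at 4 °C. Cells at 6 × 10^5/mL with MeO-Suc-Ala-Ala-Pro-Val-p-nitroanilide 100 μM as elastase substrate, equilibrated 37 °C 2 min before compound addition. Mean ± SEM, n = 3 or 4.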

[3] = Antiinflammatory activity in human neutrophils assessed as inhibition of fMLP/CB-induced elastase release incubated for 5 mins prior to fMLP/CB challenge; assay type: functional, cell-based; conditions: Neutrophil; how it was run: as §2
[4] = Antiinflammatory activity in human neutrophils assessed as inhibition of fMLP/CB-induced superoxide anion generation at 10 uM incubated for 5 mins prior to fMLP/CB challenge; assay type: functional; conditions: Neutrophil; how it was run: as §1
MOLT-4 = assay: Cytotoxicity against human MOLT4 cells after 6 hrs by Alamar Blue assay; assay type: functional; conditions: MOLT-4, 6 h, read-out: ED50 (the source's name)
K562 = assay: Cytotoxicity against human K562 cells after 6 hrs by Alamar Blue assay; assay type: functional; conditions: K562, 6 h, read-out: ED50 (the source's name)
T47D = assay: Cytotoxicity against human T47D cells after 3 hrs by Alamar Blue assay; assay type: functional; conditions: read-out: ED50 (the source's name)

Row | SMILES | pIC50 [1] | inhibition at 10 µM [2] | pIC50 [3] | inhibition at 10 µM [4] | pEC50 (MOLT-4) | pEC50 (K562) | pEC50 (T47D)
1 | CC(=O)O[C@H]1[C@H](C(C)C)[C@@H]2[C@@H]([C@H]3C[C@](C)(O)[C@@H](OC(C)=O)CC[C@@](C)(OC(C)=O)[C@@H]2O3)[C@](O)(CCl)[C@H]1OC(C)=O | < 5.00 | 6.42% | < 5.00 | 9.36% | – | – | –
2 | CC(=O)O[C@H]1[C@H](C(C)C)[C@@H]2[C@@H]([C@H]3C[C@](C)(O)[C@H](O)CC[C@@](C)(OC(C)=O)[C@@H]2O3)[C@](O)(CCl)[C@H]1OC(C)=O | < 5.00 | 7.3% | < 5.00 | 5.02% | – | – | –
3 | CC(=O)O[C@H]1C[C@H](C(C)C)[C@@H]2[C@@H]([C@H]3C[C@](C)(O)[C@@H](OC(C)=O)CC[C@@](C)(OC(C)=O)[C@@H]2O3)[C@]1(O)CCl | < 5.00 | -1.19% | < 5.00 | 8.92% | – | – | –
4 | CC(=O)O[C@H]1C[C@H](C(C)C)[C@@H]2[C@@H]([C@H]3C[C@](C)(O)[C@@H](O)CC[C@@](C)(OC(C)=O)[C@@H]2O3)[C@]1(O)CCl | < 5.00 | 9.18% | < 5.00 | 3.37% | – | – | –
5 | C=C1[C@H]2[C@@H]([C@@H](C(C)C)C[C@@H]1O)[C@H]1O[C@@H]2C[C@](C)(O)[C@@H](OC(=O)Cc2ccccc2)CC[C@@]1(C)OC(=O)CCC | 5.50 | 89.2% | 5.53 | 81.6% | 5.36 | 5.10 | 5.07
6 | C=C1[C@H]2[C@@H]([C@H](C(C)C)[C@H](OC(C)=O)[C@@H]1O)[C@H]1O[C@@H]2C[C@](C)(O)[C@@H](OC(C)=O)CC[C@@]1(C)OC(=O)CCC | < 5.00 | 6.47% | < 5.00 | 10.5% | – | – | –
7 | C=C1[C@H]2[C@@H]([C@@H](C(C)C)[C@H](O)[C@@H]1OC(C)=O)[C@H]1O[C@@H]2C[C@](C)(O)[C@@H](OC(C)=O)CC[C@@]1(C)OC(=O)CCC | < 5.00 | 16.8% | < 5.00 | 2.92% | – | – | –
8 | C=C1[C@H]2[C@@H]([C@@H](C(C)C)[C@H](OC(C)=O)[C@@H]1O)[C@H]1O[C@@H]2C[C@](C)(O)[C@@H](O)CC[C@@]1(C)OC(=O)CCC | < 5.00 | 7.35% | < 5.00 | 1.17% | – | – | –
9 | C=C1[C@H]2[C@H]([C@H]3O[C@@H]2C[C@](C)(O)[C@@H](OC(C)=O)CC[C@@]3(C)OC(C)=O)[C@H](C(C)C)C[C@@H]1O | < 5.00 | 7.33% | < 5.00 | 14.7% | – | – | –
10 | C=C1[C@H]2[C@@H]([C@@H](C(C)C)C[C@@H]1O)[C@H]1O[C@@H]2C[C@](C)(O)[C@@H](O)CC[C@@]1(C)OC(C)=O | < 5.00 | 11.6% | < 5.00 | 7.14% | – | – | –
11 | C=C1C[C@H]2O[C@H]([C@H]3[C@@H]2C(=C)[C@@H](O)C[C@@H]3C(C)C)[C@](C)(OC(C)=O)CC[C@@H]1O | < 5.00 | 0.62% | < 5.00 | 3.2% | – | – | –
12 | O=c1[nH]cc(F)c(=O)[nH]1 [FLUOROURACIL] | – | – | – | – | 4.82 | 4.79 | 4.30
